Data: ChEMBL document CHEMBL1157731, “Novel KCNQ2/Q3 agonists as potential therapeutics for epilepsy and neuropathic pain” (J Med Chem, 2010)
Calls of active or inactive are those of the source.

Assays:
[1] = target: Voltage-gated potassium channel, KQT; KCNQ2(Kv7.2)/KCNQ3(Kv7.3) (Homo sapiens, UniProt O43525+O43526); test: Activation of KCNQ2/KCNQ3 expressed in CHO cells by isotopic efflux assay; assay type: cell-based
Outline: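 86Rb+ flux in K+-channel-expressing cells loaded by culture in 86RbCl, then washed in EBSS. Preincubated with drug (0.01-30 μM in EBSS), then efflux stimulated by submaximal KCl (generally 7-20 mM) with drug still present. Supernatant and SDS lysate counted by Cherenkov. Percent efflux normalized to high-KCl (generally 30-135 mM) maximum. EC50 from eight-point half-log curves; mean of 2-4 determinations ± SEM.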

[2] = test system: Mus musculus; test: Anticonvulsant activity against maximal electroshock-induced seizures in CD1 mouse model at 10 mg/kg, po treated 30 mins before electroshock application; assay type: functional, organism-based; set-up: dose 10 mg/kg
Outline: (§1)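 Male CD-1 mice dosed po (10 mL/kg in 5% DMSO/95% of 0.5% HPMC/1% Tween 80) 30 min before corneal electroshock at 50 mA for 0.2 s, with 1% proparacaine in each eye. Latency to hindlimb extension recorded to 0.1 s. No extension within 6 s scored as protected (latency 6 s). Reported as protected/tested (8 per group), or EC50 derived from latency scores.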

[3] = test system: Mus musculus; test: Anticonvulsant activity against maximal electroshock-induced seizures in CD1 mouse model at 20 mg/kg, po treated 30 mins before electroshock application; assay type: functional, organism-based; set-up: dose 20 mg/kg; outline: as §1
[4] = test system: Mus musculus; test: Anticonvulsant activity against maximal electroshock-induced seizures in CD1 mouse model at 30 mg/kg, po treated 30 mins before electroshock application; assay type: functional, organism-based; set-up: dose 30 mg/kg; outline: as §1
[5] = test system: Rattus norvegicus; test: Antinociceptive activity in formalin-treated Sprague-Dawley rat model assessed as reduction in hind paw flinches at 100 mg/kg, iv measured during 11 to 60 mins of phase 2 flinches; assay type: functional; set-up: scale not given: the % may be the effect or the level left
Outline: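 Formalin test in male Sprague-Dawley rats fitted with a 0.5 g metal band on the right hind paw. Rats received 50 μL of 2.5% formalin sc into the dorsal right hind paw and were placed unrestrained over an electromagnetic detector. Flinches were counted for 60 min, with phase II defined as 11-60 min.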

[6] = test system: Rattus norvegicus; test: Analgesic activity in Sprague-Dawley rat assessed as reduction of spinal nerve ligation-induced allodynia score at 100 mg/kg, iv; assay type: functional; set-up: scale not given: the % may be the effect or the level left
Outline: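 L5 spinal nerve ligation (4.0 silk, distal to DRG, halothane anesthesia) in male Sprague-Dawley rats, with 2-3 weeks recovery. Tactile allodynia read as von Frey paw withdrawal threshold on a wire mesh floor, capped at 15 g. Baseline measured right before dosing; behaviour tested 1 and 2 h after administration.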

[7] = test system: Rattus norvegicus; test: Antinociceptive activity in formalin-treated Sprague-Dawley rat model assessed as reduction in hind paw flinches at 17 mg/kg, po measured during 11 to 60 mins of phase 2 flinches; assay type: functional; set-up: scale not given: the % may be the effect or the level left
Outline: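 Male Sprague-Dawley rats dosed po in 0.5% methylcellulose 1 h before assay. A 0.5 g metal band was glued to the right hind paw 1 h beforehand. 2.5% formalin (50 μL) was injected sc into the dorsal right hind paw. An electromagnetic detector counted flinches for 60 min; phase II is 11-60 min post-injection.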

[8] = test system: Rattus norvegicus; test: Analgesic activity in Sprague-Dawley rat assessed as reduction of spinal nerve ligation-induced allodynia score at 10 mg/kg, po; assay type: functional; set-up: scale not given: the % may be the effect or the level left
Outline: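 Male Sprague-Dawley rats; L5 spinal nerve tightly ligated with 4.0 silk distal to the DRG under halothane, then 2-3 weeks recovery. Dosed po in 0.5% methylcellulose. Von Frey tactile withdrawal thresholds measured on a wire mesh floor, top threshold 15 g. Baseline taken just before dosing; testing at 1 and 2 h post-dose.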

[9] = test system: Mus musculus; test: Anticonvulsant activity against maximal electroshock-induced seizures in CD1 mouse model at 30 mg/kg, ip treated 15 mins before electroshock application; assay type: functional, organism-based; set-up: dose 30 mg/kg
Outline: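 Male CD-1 mice dosed ip at 30 mg/kg (10 mL/kg in 5% DMSO/95% of 0.5% HPMC/1% Tween 80) 15 min before corneal electroshock (50 mA, 0.2 s, 1% proparacaine in eyes). Hindlimb extension latency measured; no extension by 6 s counted as protected. Reported as protected/tested out of 8 mice.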

[10] = test system: Rattus norvegicus; test: Anticonvulsant activity in po dosed Sprague-Dawley rat assessed as inhibition of pentylenetetrazole-induced seizure treated 30 mins before PTZ challenge; assay type: functional, organism-based
Outline: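 Male Sprague-Dawley rats received compound po in 0.5% methylcellulose (1 mL/kg) 30 min before PTZ 85 mg/kg sc. Latency to tonic-clonic seizure timed from PTZ injection. No seizure within 15 min scored as protected (latency 15 min). EC50 derived from latency scores.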

Voltage-gated potassium channel, KQT; KCNQ2(Kv7.2)/KCNQ3(Kv7.3), sequence (O43526 whole entry): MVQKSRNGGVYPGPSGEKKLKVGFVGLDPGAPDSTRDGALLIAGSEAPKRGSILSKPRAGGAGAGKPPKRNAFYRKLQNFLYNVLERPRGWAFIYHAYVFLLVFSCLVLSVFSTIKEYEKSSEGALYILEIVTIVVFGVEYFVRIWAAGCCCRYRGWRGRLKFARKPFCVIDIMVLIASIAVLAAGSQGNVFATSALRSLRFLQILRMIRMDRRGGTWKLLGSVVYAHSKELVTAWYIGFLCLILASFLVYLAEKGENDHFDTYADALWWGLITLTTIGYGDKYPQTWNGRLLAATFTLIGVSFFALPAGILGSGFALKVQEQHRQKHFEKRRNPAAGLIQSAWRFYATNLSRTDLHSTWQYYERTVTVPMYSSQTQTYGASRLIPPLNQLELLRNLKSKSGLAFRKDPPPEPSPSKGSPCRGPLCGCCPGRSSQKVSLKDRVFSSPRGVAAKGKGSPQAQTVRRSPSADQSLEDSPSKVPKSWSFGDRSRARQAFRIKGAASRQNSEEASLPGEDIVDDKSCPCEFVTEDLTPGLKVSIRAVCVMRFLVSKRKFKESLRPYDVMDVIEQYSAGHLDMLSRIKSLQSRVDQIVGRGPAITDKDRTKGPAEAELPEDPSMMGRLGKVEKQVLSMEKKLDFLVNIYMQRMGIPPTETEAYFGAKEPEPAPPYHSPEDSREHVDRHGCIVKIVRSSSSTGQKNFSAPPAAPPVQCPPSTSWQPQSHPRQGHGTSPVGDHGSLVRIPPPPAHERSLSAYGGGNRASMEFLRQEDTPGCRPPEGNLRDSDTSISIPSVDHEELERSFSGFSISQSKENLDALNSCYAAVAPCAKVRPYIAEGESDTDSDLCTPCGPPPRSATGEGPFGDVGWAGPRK
Voltage-gated potassium channel, KQT; KCNQ2(Kv7.2)/KCNQ3(Kv7.3), sequence (O43525 whole entry): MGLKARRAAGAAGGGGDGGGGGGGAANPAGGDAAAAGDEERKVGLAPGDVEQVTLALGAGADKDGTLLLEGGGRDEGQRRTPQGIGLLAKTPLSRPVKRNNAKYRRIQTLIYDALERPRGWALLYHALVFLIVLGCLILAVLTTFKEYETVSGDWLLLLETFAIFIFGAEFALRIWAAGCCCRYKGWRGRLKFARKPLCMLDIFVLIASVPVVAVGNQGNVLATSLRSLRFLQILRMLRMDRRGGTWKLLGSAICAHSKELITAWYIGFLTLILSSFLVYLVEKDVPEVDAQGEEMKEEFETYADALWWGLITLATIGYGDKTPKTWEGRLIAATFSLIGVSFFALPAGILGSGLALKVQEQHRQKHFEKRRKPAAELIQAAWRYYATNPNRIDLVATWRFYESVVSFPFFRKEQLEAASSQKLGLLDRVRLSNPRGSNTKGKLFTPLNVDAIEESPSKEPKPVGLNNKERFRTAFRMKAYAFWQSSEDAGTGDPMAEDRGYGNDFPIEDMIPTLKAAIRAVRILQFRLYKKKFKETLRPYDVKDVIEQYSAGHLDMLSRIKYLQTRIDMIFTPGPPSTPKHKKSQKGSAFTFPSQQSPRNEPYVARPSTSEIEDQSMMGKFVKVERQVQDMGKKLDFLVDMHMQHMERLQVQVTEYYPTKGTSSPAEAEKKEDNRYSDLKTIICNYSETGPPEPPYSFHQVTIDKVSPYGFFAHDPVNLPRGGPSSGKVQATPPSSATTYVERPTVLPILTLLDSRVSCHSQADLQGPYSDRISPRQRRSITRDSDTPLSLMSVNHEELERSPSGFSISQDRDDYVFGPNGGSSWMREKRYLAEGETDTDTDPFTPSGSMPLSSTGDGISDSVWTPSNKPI

Row | SMILES | EC50 [1] [nM] | other results
1 | Cn1/c(=N/NC(=O)OC(C)(C)C)sc2cc(OC(F)(F)F)ccc21 | 23 | Activity [2]: Active
2 | Cn1/c(=N/NC(=O)C2CCCC2)sc2cc(OC(F)(F)F)ccc21 | 62 | Activity [3]: inactive
3 | Cn1/c(=N/NC(=O)C23CC4CC(CC(C4)C2)C3)oc2ccccc21 | 2700 | –
4 | Cn1/c(=N/NC(=O)OC2CCCC2)sc2cc(OC(F)(F)F)ccc21 | 29 | –
5 | Cn1/c(=N/NC(=O)c2cccc(F)c2)sc2cc(OC(F)(F)F)ccc21 | 100 | –
6 | Cn1/c(=N/NC(=O)C23CC4CC(CC(C4)C2)C3)sc2cccc(F)c21 | 380 | –
7 | Cn1/c(=N/NC(=O)c2ccco2)sc2cc(OC(F)(F)F)ccc21 | 500 | –
8 | Cn1/c(=N/NC(=O)C23CC4CC(CC(C4)C2)C3)sc2cc(C(F)(F)F)ccc21 | 160 | Activity [4]: inactive
9 | CC(=O)N/N=c1\sc2cc(OC(F)(F)F)ccc2n1C | > 10000 | –
10 | CCn1/c(=N/NC(=O)C23CC4CC(CC(C4)C2)C3)sc2ccccc21 | 570 | –
11 | Cn1/c(=N/NC(=O)c2ccccc2)sc2cc(OC(F)(F)F)ccc21 | 260 | –
12 | Cn1/c(=N/NC(=O)C2CCCCC2)sc2cc(OC(F)(F)F)ccc21 | 28 | –
13 | Cn1/c(=N/NC(=O)C2CCOC2)sc2cc(OC(F)(F)F)ccc21 (centres undefined) | 6730 | –
14 | NCC1(CC(=O)O)CCCCC1 [GABAPENTIN] | – | Activity [5]: 61%; Activity [6]: 70%
15 | Cn1/c(=N/NC(=O)C23CC4CC(CC(C4)C2)C3)sc2cccc(C(F)(F)F)c21 | 91 | –
16 | Cn1/c(=N/NC(=O)C23CC4CC(CC(C4)C2)C3)sc2cc(F)c(F)cc21 | 21 | –
17 | Cn1/c(=N/NC(=O)C23CC4CC(CC(C4)C2)C3)sc2cc(F)ccc21 | 28 | Activity [4]: inactive
18 | Cn1/c(=N/NC(=O)c2ccc(F)cc2)sc2cc(OC(F)(F)F)ccc21 | 44 | –
19 | Cn1/c(=N/NC(=O)C23CC4CC(CC(C4)C2)C3)sc2c(F)cccc21 | 98 | Activity [3]: inactive
20 | CN(/N=c1\sc2ccccc2n1C)C(=O)C12CC3CC(CC(C3)C1)C2 | > 10000 | –
21 | Cn1/c(=N/NC(=O)C2CCCO2)sc2cc(OC(F)(F)F)ccc21 (centres undefined) | 5570 | –
22 | Cn1/c(=N/NC(=O)C23CC4CC(CC(C4)C2)C3)sc2ccccc21 | 27 | –
23 | Cn1/c(=N/NC(=O)C23CC4CC(CC(C4)C2)C3)sc2c(C(F)(F)F)cccc21 | 2080 | –
24 | CCOC(=O)Nc1ccc(NCc2ccc(F)cc2)cc1N [EZOGABINE] | – | Activity [7]: 49%; Activity [8]: 0%
25 | Cn1/c(=N/NC(=O)C23CC4CC(CC(C4)C2)C3)sc2ccc(C(F)(F)F)cc21 | 53 | Activity [4]: inactive
26 | Cn1/c(=N/NC(=O)C23CC4CC(CC(C4)C2)C3)sc2cc(F)cc(F)c21 | 160 | –
27 | Cn1/c(=N/NC(=O)C23CC4CC(CC(C4)C2)C3)sc2cc(OC(F)(F)F)ccc21 | 25 | Activity [9]: Active
28 | Cn1/c(=N/NC(=O)C(C)(C)C)sc2cc(OC(F)(F)F)ccc21 | 710 | Activity [2]: inactive; EC50 [10]: 3.8 mg/kg
